In ChEMBL document CHEMBL1773028, “Pentasaccharide resin glycosides from Ipomoea pes-caprae” (2011):
The source made the active and inactive calls. No cut-off for these calls is given here.

Key:
NCI/ADR-RES [1] = experiment: Cytotoxicity against multidrug-resistance human MCF7/ADR cells after 48 hrs by MTT assay; assay type: functional, cell-based
Summary of the method: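 MCF-7/ADR cells grown in DMEM with 10% FBS, trypsinized, seeded at 4.5 × 10^4 cells/mL and held 24 h at 37 °C, 5% CO2. Compounds added in DMSO over 400 to 1 μg/mL. MTT read-out after 48 h exposure. Triplicate.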

NCI/ADR-RES [2] = experiment: Reversal fold, ratio of IC50 for doxorubicin alone to IC50 for doxorubicin in presence of compound in human MCF7/ADR cells after 48 hrs by MTT assay; assay type: functional
Summary of the method: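 MCF-7/ADR cells seeded at 4.5 × 10^3 per well. Doxorubicin serially diluted 0.008–25 μg/mL, with or without 5 μg/mL sample; verapamil 5 μg/mL as positive control. MTT after 48 h. Doxorubicin IC50 computed relative to untreated cells (100%). RF = IC50 doxorubicin alone / IC50 with sample. Triplicate.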

| Compound | Activity (NCI/ADR-RES [1]) | Ratio IC50 (NCI/ADR-RES [2]) |
| --- | --- | --- |
| CCCCCCCCCC(=O)O[C@H]1[C@H](O[C@@H]2[C@H]3OC(=O)CCCCCCCCC[C@H](CCCCC)O[C@@H]4O[C@H](C)[C@H](O)[C@H](O)[C@H]4O[C@H](O[C@H]2C)[C@@H]3O)O[C@@H](C)[C@H](O[C@@H]2O[C@@H](C)[C@H](OC(=O)[C@@H](C)CC)[C@@H](OC(=O)/C=C/c3ccccc3)[C@H]2O)[C@H]1O[C@@H]1O[C@@H](C)[C@H](O)[C@@H](O)[C@H]1O [PESCAPREIN XXIII] | inactive | 2.9 |
| CCCCCCCCCC(=O)O[C@H]1[C@H](O[C@@H]2[C@H]3OC(=O)CCCCCCCCC[C@H](CCCCC)O[C@@H]4O[C@H](C)[C@H](O)[C@H](O)[C@H]4O[C@H](O[C@H]2C)[C@@H]3O)O[C@@H](C)[C@H](O[C@@H]2O[C@@H](C)[C@H](OC(=O)[C@@H](C)CC)[C@@H](O)[C@H]2OC(=O)/C=C/c2ccccc2)[C@H]1O[C@@H]1O[C@@H](C)[C@H](O)[C@@H](O)[C@H]1O [PESCAPREIN XXIV] | inactive | 1.8 |
| CCCCCC(=O)O[C@H]1[C@H](O[C@@H]2[C@@H](O)[C@H]3OC(=O)CCCCCCCCC[C@H](CCCCC)O[C@@H]4O[C@H](C)[C@H](O)[C@H](O)[C@H]4O[C@@H]3O[C@H]2C)O[C@@H](C)[C@H](O[C@@H]2O[C@@H](C)[C@H](OC(=O)[C@@H](C)CC)[C@@H](OC(=O)/C=C/c3ccccc3)[C@H]2O)[C@H]1O[C@@H]1O[C@@H](C)[C@H](O)[C@@H](O)[C@H]1O [PESCAPREIN XXIX] | inactive | 3.2 |
| CCCCCCCCCCCC(=O)O[C@H]1[C@H](O[C@@H]2[C@H]3OC(=O)CCCCCCCCC[C@H](CCCCC)O[C@@H]4O[C@H](C)[C@H](O)[C@H](O)[C@H]4O[C@H](O[C@H]2C)[C@@H]3O)O[C@@H](C)[C@H](O[C@@H]2O[C@@H](C)[C@H](OC(=O)[C@@H](C)CC)[C@@H](O)[C@H]2OC(=O)/C=C/c2ccccc2)[C@H]1O[C@@H]1O[C@@H](C)[C@H](O)[C@@H](O)[C@H]1O [PESCAPREIN XXI] | inactive | 1.5 |
| CCCCCCCC(=O)O[C@H]1[C@H](O[C@@H]2[C@H]3OC(=O)CCCCCCCCC[C@H](CCCCC)O[C@@H]4O[C@H](C)[C@H](O)[C@H](O)[C@H]4O[C@H](O[C@H]2C)[C@@H]3O)O[C@@H](C)[C@H](O[C@@H]2O[C@@H](C)[C@H](OC(=O)[C@@H](C)CC)[C@@H](OC(=O)/C=C/c3ccccc3)[C@H]2O)[C@H]1O[C@@H]1O[C@@H](C)[C@H](O)[C@@H](O)[C@H]1O [PESCAPREIN XXVIII] | inactive | 2.3 |
| CCCCC[C@H]1CCCCCCCCCC(=O)O[C@H]2[C@@H](O)[C@H](O[C@H]3[C@H](O1)O[C@H](C)[C@H](O)[C@@H]3O)O[C@@H](C)[C@@H]2O[C@@H]1O[C@@H](C)[C@H](O[C@@H]2O[C@@H](C)[C@H](OC(=O)[C@@H](C)CC)[C@@H](OC(=O)/C=C/c3ccccc3)[C@H]2O)[C@@H](O[C@@H]2O[C@@H](C)[C@H](O)[C@@H](O)[C@H]2O)[C@H]1OC(=O)[C@@H](C)CC [PESCAPREIN XXVII] | inactive | 1.9 |
| CCCCCCCCCC(=O)O[C@H]1[C@H](O[C@@H]2[C@H]3OC(=O)CCCCCCCCC[C@H](CCCCC)O[C@@H]4O[C@H](C)[C@H](O)[C@H](O)[C@H]4O[C@H](O[C@H]2C)[C@@H]3O)O[C@@H](C)[C@H](O[C@@H]2O[C@@H](C)[C@H](OC(=O)C(C)C)[C@@H](OC(=O)/C=C/c3ccccc3)[C@H]2O)[C@H]1O[C@@H]1O[C@@H](C)[C@H](O)[C@@H](O)[C@H]1O [PESCAPREIN XXVI] | inactive | 3.7 |
| CCCCCCCCCCCC(=O)O[C@H]1[C@H](O[C@@H]2[C@H]3OC(=O)CCCCCCCCC[C@H](CCCCC)O[C@@H]4O[C@H](C)[C@H](O)[C@H](O)[C@H]4O[C@H](O[C@H]2C)[C@@H]3O)O[C@@H](C)[C@H](O[C@@H]2O[C@@H](C)[C@H](OC(=O)C(C)C)[C@@H](OC(=O)/C=C/c3ccccc3)[C@H]2O)[C@H]1O[C@@H]1O[C@@H](C)[C@H](O)[C@@H](O)[C@H]1O [PESCAPREIN XXV] | inactive | 2.1 |
| CCCCCCCCCC(=O)O[C@H]1[C@H](O[C@@H]2[C@@H](O)[C@H]3OC(=O)CCCCCCCCC[C@H](CCCCC)O[C@@H]4O[C@H](C)[C@H](O)[C@H](O)[C@H]4O[C@@H]3O[C@H]2C)O[C@@H](C)[C@H](O[C@@H]2O[C@@H](C)[C@H](O)[C@@H](OC(=O)[C@@H](C)CC)[C@H]2O)[C@H]1O[C@@H]1O[C@@H](C)[C@H](O)[C@@H](O)[C@H]1O [PESCAPREIN XXX] | inactive | 2.3 |
| COc1ccc(CCN(C)CCCC(C#N)(c2ccc(OC)c(OC)c2)C(C)C)cc1OC (centres undefined) [VERAPAMIL] |  | 21 |
